Test: Toxicity liver stage against HepG2, at 10uM
Type: cell-based
Design: test concentration 10 uM, cell line HepG2-A16-CD81EGFP
Conditions: human, HepG2-A16-CD81EGFP cells; read-out: INHIBITION
Procedure, shortened: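 Uninfected HepG2-A16-CD81EGFP cells, 3 × 10^3 per well, 1536-well, plated on prespotted compound at 10 μM final, parasite-free screening media added to match infected plates; puromycin 10 μM positive, DMSO 0.5% negative; run in parallel with 48 h PbLuc assay at 37 °C, 5% CO2; viability by CellTiter-Glo luminescence, normalized to controls.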

SMILES | cytotoxicity at 10 µM
OCCc1cc(CC2(NCc3ccncc3)COC2)no1 | -3.56%
CS(=O)(=O)c1ccc(-c2ccccc2C(=O)O)cc1 | 0.238%
O=C(NCCc1ccccc1)NCC(O)c1cccs1 (centres undefined) | -11.9%
COCC(=O)Nc1cnc(N2CCCC2)nc1 | -5.93%
COc1cccc2sc(N(C)CC(=O)NCc3nc(C)no3)nc12 | -1.53%
O=S(=O)(c1ccccc1)N1C[C@@H]2CCN[C@@H]2C1 | 2.58%
Cn1c2c(c(=O)n1C)CN(C(=O)c1ccco1)CCC2 | 10.5%
FC1(F)CCN(c2ccccc2)CC12CCN(c1ncccn1)C2 (centres undefined) | 3.71%
CCc1ncnc2c1CCN(c1ncc(F)cn1)CC2 | 7.86%
Cc1ccc(N2CCc3sc(C(=O)NCCN4CCCC4)cc32)nn1 | -2.19%
O=C(NCc1ccccc1)N1CCC2(CC(=O)N(c3ccccc3)C2)C1 (centres undefined) | 2.61%
O=C1CC[C@H]2[C@H](CCN2C(=O)c2ccc[nH]2)N1CCN1CCOCC1 | 3.3%
NC(=O)CSc1nnc2n1N=CN(c1ccccc1F)C2 | -3.78%
COc1cccc(-c2nc(C)c(C(=O)N[C@@H](C)C(=O)O)s2)c1 | 6.51%
CCCc1cc(=O)[nH]c2nnc(SCC(=O)NCc3ccc(C)cc3)n12 | -15.7%
O=C(NCC(Cc1cccc(F)c1)N1CCCC1=O)c1cnccn1 (centres undefined) | -5.06%
Cc1nnn2c1COCC(CNC(=O)c1ccc3[nH]ccc3c1)C2 (centres undefined) | -10.7%
COc1c(C(=O)NCC2CCCO2)nnn1Cc1ccccc1 (centres undefined) | 7.47%
CCN1CCN(c2nc(C(C)C)nc3c(C)nn(CC)c23)CC1 | -12.6%
Nc1nc(N)c2c(n1)OC1(CCN(Cc3nccs3)C1)C2 (centres undefined) | 0.861%
c1cnc(Nc2ccc(C3CCCCN3)cn2)cn1 (centres undefined) | 1.24%
CCN1CCCC(NC(=O)CCn2c(C(F)F)cc3cccnc32)C1 (centres undefined) | -0.212%

SMILES | cytotoxicity at 10 µM
Cc1nc(Nc2nnc(C)s2)cc(C2CCCN2C(C)C)n1 (centres undefined) | -23.9%
CC(=O)N1CCC(c2nc(C)cc(-c3ccccc3C(=O)O)n2)CC1 | -28%
NC(=O)CN(CC(N)=O)Cc1cccc(Oc2ccccc2)c1 | -5.05%
Cn1cc(NS(=O)(=O)CCOc2ccc(F)cc2)cn1 | -0.77%
Cc1cccc(C2CCCCCN2C(=O)c2cn(CC(N)=O)nn2)c1 (centres undefined) | 1.51%
O=C(CCc1nnc(-c2ccccc2)o1)N1CCCC1c1ccc[nH]1 (centres undefined) | -3.33%
CNC(=O)c1cccc(CNC2CCCSc3ccccc32)c1 (centres undefined) | -2.64%
CC(=O)NCc1ccc(S(=O)(=O)NC(=O)c2ccc3c(c2)CCO3)s1 | 16.1%
CC(O)CCN(C)S(=O)(=O)Cc1ccc(Cl)c(Cl)c1 (centres undefined) | 3.92%
Cc1nccc(CNC(=O)NCCC(=O)N2CCCc3ccccc32)n1 | -0.457%
CCCC(C)N(C)Cc1nnc(-c2ccc(Br)s2)o1 (centres undefined) | -1.16%
CNS(=O)(=O)c1cccc(CNc2ccc(C#N)cn2)c1 | -4.36%
O=C1CCN(C(=O)C2(c3ccc(F)cc3)CCCCC2)CCN1 | -7.4%
CCS(=O)(=O)N1CCC(Nc2ccc(C#N)cc2F)CC1 | 5.65%
Cc1noc(C)c1NS(=O)(=O)c1cc(C(=O)O)cc(Cl)c1Cl | 6.14%
CN(CCC#N)C(=O)CSc1cc(F)ccc1F | 13.2%
COc1ccc(NC(=O)c2ccoc2C)c(N2CCN(C(C)=O)CC2)n1 | -9.09%
N#Cc1ccnc(N2CCN(CC(O)c3ccccc3Cl)CC2)c1 (centres undefined) | 1.7%
Cc1nnc(C(C)NCC2(c3ccc(F)cc3)CCCCC2)o1 (centres undefined) | 2.39%
Cc1nc2n(n1)CC(NCc1ccnc(-c3ccccc3)n1)CC2 (centres undefined) | -0.898%
O=C(Cc1ccc2c(c1)OCO2)N1CCCN(c2nccs2)CC1 | -11.9%
O=C(NCc1ccccc1F)NC1CCCN(c2ncccn2)C1 (centres undefined) | 7.81%

SMILES | cytotoxicity at 10 µM
O=C(NCc1nnc2n1CCC2)NCC1(c2cccc(F)c2)CC1 | -6.03%
CCOC(=O)c1nc(CN2CCN(C(C)C(=O)NC3CC3)CC2)cs1 (centres undefined) | -2.52%
Cc1cc(NC(=O)CNc2cccc(C(=O)N3CCCC(O)C3)c2)no1 (centres undefined) | -2.21%
CC(NCC1CCN(CCO)CC1)c1cccnc1 (centres undefined) | -5.6%
O=C(NCCCO)Nc1cccc(C[S+]([O-])c2ccccc2)c1 (centres undefined) | 0.0964%
CCS(=O)(=O)CC(=O)NC1(c2ccc(Cl)c(Cl)c2)CC1 | -2.6%
O=C(CNC(=O)c1cnc2ccccc2c1O)NCCCn1ccnc1 | -5.28%
c1cncc(-c2ccnn2CN2CCC3(CC2)OCCO3)c1 | 8.19%
COCCNC(=O)c1ccc(C)c(-n2cccc2)c1 | -3.06%
CN(C)C(=O)NC1COC2(CCN(S(=O)(=O)c3ccccc3)CC2)C1 (centres undefined) | -88.5%
OCc1csc(N2CCCC(CO)(Cc3cccc(Cl)c3)C2)n1 (centres undefined) | 8.87%
O=C(c1ccc2nccn2c1)N(CCO)Cc1ccccc1F | 5.27%
O=C(O)C1(Oc2cccc(F)c2)CCN(C2CCOCC2)CC1 | -7.16%
CCCN1CCN(C(=O)c2ccc3ccccc3n2)[C@H]2CS(=O)(=O)C[C@H]21 | -3.31%
Cc1ccc2[nH]c(=O)c(CN(C)Cc3cc(C4CC4)[nH]n3)cc2c1 | -3.07%
CN(C)CCC1CN(C(=O)c2cccc3c2OCC3)CCO1 (centres undefined) | 2.13%
O=C(N1CCCC1)N1CCCC(c2nccn2Cc2ccncc2)C1 (centres undefined) | 8.2%
Cc1nnc(NC(=O)N2CCN(Cc3ccc(F)cc3)C(=O)C2)s1 | -0.392%
Cc1c(Cl)c(C(=O)N2C[C@@H](C(=O)O)[C@H](c3cccnc3)C2)nn1C | 6.21%
c1ccc(-c2cc(CN3CCCCCC3c3ccco3)on2)nc1 (centres undefined) | -6.19%
COc1cc(NC2CCN(C3CCS(=O)(=O)CC3)CC2)ncn1 | 1.64%
CNC(=O)[C@@H]1C[C@@H](N)CN1C(=O)CCSCc1ccccc1 | 6.7%

SMILES | cytotoxicity at 10 µM
Cn1ncc2c(N3CCN(CCO)CC3)nc(C3CCCC3)nc21 | -4.07%
O=C(O)[C@@H]1CN(CCOCCO)C[C@H]1c1ccccc1 | -2.33%
N#Cc1ccc(C(=O)N2CCC3(CC2)C(=O)Nc2ccccc23)cn1 | 13.5%
Cc1nc2c(c(N3CC=CC3)n1)CCN(Cc1ccoc1)CC2 | -6.51%
CC(C)n1ccnc1C1CCN(Cc2ccc(Cl)s2)CC1 | -7.09%
CC(C)c1ccc(-c2nonc2N)cc1 | -3.25%
COc1c(C2CCCN2C(=O)c2cnc(C)cn2)c(C)nn1C (centres undefined) | 2.58%
CC(=O)N(C)c1nc(CN2CCCC2Cn2nc(C)cc2C)cs1 (centres undefined) | -10.3%
Cc1nc(NC(=O)CCc2c(C)nc3cc(O)nn3c2C)sc1C | -13.5%
COc1cc(CCC(=O)NC2CCN(C)CC2)ccc1OCC(F)(F)F | -8.82%
Cc1ccc(C2=CCN(C(=O)C3CCN(C)C(=O)C3)CC2)cc1 (centres undefined) | -12.1%
CC(C)CN(C)Cc1nc2c(cnn2C)c(=O)[nH]1 | -12.3%
CC(C)c1nnc(NC(=O)NC2CCN(Cc3ccccc3)C2)s1 (centres undefined) | -11.2%
NC(=O)Cn1cc(NC(=O)N2CCSCC2)cn1 | -9.95%
Cn1cc(C2CCCN2CCc2nc3ccccc3c(=O)[nH]2)cn1 (centres undefined) | -12.9%
Cc1cc(C)c(CNC(=O)N2CCCC2c2ccccn2)c(=O)[nH]1 (centres undefined) | 1.17%
CC(=O)N1CCN(C(=O)CN2CCCC2Cn2nc(C)cc2C)CC1 (centres undefined) | -12.2%
O=C(NCCNc1ncccn1)N1CCN(c2nccs2)CC1 | -13.8%
CC1COCCN1Cc1nc(-c2cccc(Br)c2)no1 (centres undefined) | -3.04%
Cc1cccc(CC(=O)N2CCN(c3nccn3C)CC2)c1 | 8.68%
COCCN1CC2(CCN(C(=O)c3ccno3)CC2)c2ccccc21 | 0.729%
O=C(c1ccc(O)cc1)N1C[C@@H]2OCCN(c3ncccn3)[C@@H]2C1 | 6.72%

SMILES | cytotoxicity at 10 µM
CCS(=O)(=O)N1C[C@@H](Oc2ccccn2)[C@H]2OCCC[C@H]21 | 5.08%
Cc1noc(C)c1CN1CCn2cc(CN3CCCC3)nc2C1 | 5.37%
Cn1cnc2c(N3CCCC3)nc(C3CCN(CC4CC4)CC3)cc21 | -5.26%
Cc1ccc(CN2C[C@@H](OCc3csc(C)n3)[C@H]3COC[C@H]32)s1 | -5.21%
O=C(O)c1cc2c(nc1N1CCCC1)CCN(C1CCOCC1)CC2 | 3.02%
Cc1noc(C)c1CN1C[C@@H](OCc2ccccn2)[C@H]2OCCC[C@H]21 | -3.14%
CC(C)CN1C[C@H]2CCN(c3ncccn3)CC[C@H]2S1(=O)=O | -11.2%
O=C(NC1CC1)[C@H]1C[C@H]2OCC[C@H]2N(Cc2ccc(F)cc2)C1 | 3.62%
O[C@@H]1CCN(CC2CC2)[C@H]1Cc1ccccc1 | 3.57%
FC(F)(F)c1cccc(-c2c[nH]c(C3CCCN3)n2)c1 (centres undefined) | -3.25%
COCC1CC2(CCNCC2)CN1Cc1csc(C)n1 (centres undefined) | 5.77%
O=C(NCc1cn2c(n1)CN(Cc1cccc(F)c1)CC2)C1CCC1 | 8.79%
CO[C@@H]1CCN(C(=O)c2ccccn2)[C@H]1Cc1ccccc1 | 4.89%
Cc1ccc(CN2C[C@@H]3CCCO[C@@H]3[C@H](N(C)Cc3ccco3)C2)s1 | 3.88%
CO[C@H]1CN(C(=O)c2cccnc2)[C@@H]2CCCO[C@H]12 | 5%
CN(Cc1ccco1)C[C@H]1OC[C@@H]2CCN(Cc3ccccn3)C[C@@H]21 | -3.22%
c1cc(CN2CCO[C@@H]3CNC[C@@H]32)cs1 | 9.22%
CC(C)CCn1c(=O)[nH]c2cn(-c3ccc(F)cc3)c(=O)n21 | 2.97%
O=C1[C@@H]2CC[C@@H](CN(C3CSCCSC3)C2)N1Cc1cscn1 | -15.1%
O=C1OCCN1CC(=O)N1C[C@@H]2CC[C@H]1CN(Cc1cscn1)C2 | -5.41%
COCCN1C(=O)CCC12CCC(NC(=O)c1cnccn1)CC2 (centres undefined) | -6.19%

Reference: ChEMBL document CHEMBL4513216, “Probing the Open Global Health Chemical Diversity Library for Multistage-Active Starting Points for Next-Generation Antimalarials” (ACS Infect Dis, 2020)
